Measured values taken from ChEMBL document CHEMBL4028903 (J Med Chem, 2017).
≈ marks a conversion by molar mass, not a printed value. Calls of active or inactive are those of the source. The rule behind the calls is not given here.

Assays:
Bile acid receptor [1] = target: T1, Bile acid receptor (Homo sapiens, UniProt Q96RI1); test: Agonist activity at recombinant human GST-tagged FXR ligand binding domain (193 to 472 residues) expressed in baculovirus infected insect cells assessed as induction of interaction with biotin labelled SRC-1 after 1 hr by HTRF assay
T1 sequence (Q96RI1 whole entry): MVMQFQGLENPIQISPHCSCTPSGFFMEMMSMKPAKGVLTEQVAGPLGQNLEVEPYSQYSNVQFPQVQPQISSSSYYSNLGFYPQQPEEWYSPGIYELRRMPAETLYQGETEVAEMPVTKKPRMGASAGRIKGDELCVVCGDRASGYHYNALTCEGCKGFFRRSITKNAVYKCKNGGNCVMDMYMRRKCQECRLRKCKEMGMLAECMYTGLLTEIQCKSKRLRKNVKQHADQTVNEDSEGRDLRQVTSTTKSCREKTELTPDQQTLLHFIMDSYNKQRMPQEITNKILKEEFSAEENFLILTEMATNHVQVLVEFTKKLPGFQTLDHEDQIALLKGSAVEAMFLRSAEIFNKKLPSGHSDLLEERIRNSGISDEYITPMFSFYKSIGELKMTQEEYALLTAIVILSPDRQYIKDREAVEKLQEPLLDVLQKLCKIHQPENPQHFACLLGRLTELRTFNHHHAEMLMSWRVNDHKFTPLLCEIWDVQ

Bile acid receptor [2] = target: T1, Bile acid receptor; test: Agonist activity at human FXR expressed in HEK293T cells assessed as BSEP promoter driven cellular transcriptional activity after 24 hrs by luciferase reporter gene assay; assay type: cell-based, HEK-293T
[3] = Solubility of the compound in fasted state simulated intestinal fluid at pH 6.8; assay type: physicochemical
[4] = Dissociation constant, pKa of compound; assay type: physicochemical
[5] = Extraction ratio in rat liver microsomes; assay type: ADME, microsome; conditions: read-out: ERH
[6] = Extraction ratio in human liver microsomes; assay type: ADME, microsome; conditions: read-out: ERH
[7] = Clearance in rat at 3 mg/kg, iv by LC-MS/MS analysis; assay type: ADME, organism-based; conditions: in vivo
Outline: (§1)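 Rats were dosed IV as a solution in 75% PEG300:25% D5W, or orally as a suspension in 0.5% methylcellulose, 0.5% Tween80 and 99% water.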

[8] = Volume of distribution at steady state in rat at 3 mg/kg, iv by LC-MS/MS analysis; assay type: ADME, organism-based; conditions: in vivo, read-out: Vdss; outline: as §1
[9] = Terminal half life in rat at 3 mg/kg, iv by LC-MS/MS analysis; assay type: ADME, organism-based; conditions: in vivo, read-out: beta t1/2 (converted); outline: as §1
[10] = AUC in rat at 10 mg/kg, po administered via gavage by LC-MS/MS analysis; assay type: ADME, organism-based; conditions: in vivo; outline: as §1
[11] = Cmax in rat at 10 mg/kg, po administered via gavage by LC-MS/MS analysis; assay type: ADME, organism-based; design: dose 10 mg/kg, route oral; conditions: in vivo; outline: as §1
[12] = Oral bioavailability in rat at 10 mg/kg administered via gavage by LC-MS/MS analysis; assay type: ADME, organism-based; conditions: in vivo; outline: as §1
Rattus norvegicus [13] = test: In vivo agonist activity at FXR in po dosed Sprague-Dawley rat assessed as induction of BSEP mRNA level in liver administered as single dose after 7 hrs post dose by qPCR analysis; assay type: functional, organism-based
Rattus norvegicus [14] = test: In vivo agonist activity at FXR in po dosed Sprague-Dawley rat assessed as induction of SHP mRNA level in liver administered as single dose after 7 hrs post dose by qPCR analysis; assay type: functional, organism-based
Rattus norvegicus [15] = test: In vivo agonist activity at FXR in Sprague-Dawley rat assessed as induction of SHP mRNA level in liver at 1 mg/kg, po administered as single dose after 7 hrs post dose by qPCR analysis relative to control; assay type: functional
Rattus norvegicus [16] = test: In vivo agonist activity at FXR in Sprague-Dawley rat assessed as induction of SHP mRNA level in ileum at 0.3 mg/kg, po administered as single dose after 7 hrs post dose by qPCR analysis; assay type: functional, organism-based
Rattus norvegicus [17] = test: In vivo agonist activity at FXR in Sprague-Dawley rat assessed as induction of FGF15 mRNA level in ileum at 0.3 mg/kg, po administered as single dose after 7 hrs post dose by qPCR analysis; assay type: functional, organism-based
Rattus norvegicus [18] = test: In vivo agonist activity at FXR in po dosed Sprague-Dawley rat assessed as induction of SHP mRNA level in ileum administered as single dose measured 7 hrs post dose by qPCR analysis; assay type: functional, organism-based
Rattus norvegicus [19] = test: In vivo agonist activity at FXR in po dosed Sprague-Dawley rat assessed as induction of BSEP mRNA level in liver administered as single dose measured 7 hrs post dose by qPCR analysis
[20] = target: T2, G-protein coupled bile acid receptor 1 (Mus musculus, UniProt Q80SS6); test: Agonist activity at mouse TGR5
T2 sequence (Q80SS6 whole entry): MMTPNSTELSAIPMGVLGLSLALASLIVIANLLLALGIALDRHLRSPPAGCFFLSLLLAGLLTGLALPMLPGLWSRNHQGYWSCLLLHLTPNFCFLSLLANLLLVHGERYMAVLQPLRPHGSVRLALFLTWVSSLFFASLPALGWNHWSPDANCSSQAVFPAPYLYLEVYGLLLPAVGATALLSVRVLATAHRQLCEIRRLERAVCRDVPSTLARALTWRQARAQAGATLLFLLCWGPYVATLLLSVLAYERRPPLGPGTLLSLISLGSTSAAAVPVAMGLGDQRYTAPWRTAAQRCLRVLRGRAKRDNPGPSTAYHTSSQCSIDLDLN

[21] = target: T3, G-protein coupled bile acid receptor 1 (Homo sapiens, UniProt Q8TDU6); test: Agonist activity at human TGR5
T3 sequence (Q8TDU6 whole entry): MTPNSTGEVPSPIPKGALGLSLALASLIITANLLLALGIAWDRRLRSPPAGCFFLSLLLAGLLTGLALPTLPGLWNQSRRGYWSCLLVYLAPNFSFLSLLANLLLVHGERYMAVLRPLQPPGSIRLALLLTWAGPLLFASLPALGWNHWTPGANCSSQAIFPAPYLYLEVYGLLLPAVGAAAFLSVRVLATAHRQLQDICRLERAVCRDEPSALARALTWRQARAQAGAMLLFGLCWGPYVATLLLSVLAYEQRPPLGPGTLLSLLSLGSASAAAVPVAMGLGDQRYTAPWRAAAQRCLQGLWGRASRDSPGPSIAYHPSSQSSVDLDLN

[22] = target: T3, G-protein coupled bile acid receptor 1; test: Agonist activity at human TGR5 relative to control; conditions: read-out: Efficacy

Structure (SMILES)	EC50 (Bile acid receptor [1])	EC50 (Bile acid receptor [2])	solubility [3]	pKa [4]	hepatic extraction ratio [5]	hepatic extraction ratio [6]	clearance [7]	Vd [8]	half-life [9]	AUC [10]	Cmax [11]	bioavailability [12]	further results
O=C(O)c1cc(F)c2nc(N3C4CCC3CC(OCc3c(-c5ccccc5C(F)(F)F)noc3C3CC3)C4)sc2c1 (stereo not given)	0.46 nM	0.54 nM	510 µM (≈ 300 µg/mL)	4	0.19	0.36	11 mL/min/kg	0.6 L/kg	1.8 h	3.64 µM·h	2110 nM	14%	Activity (Rattus norvegicus [13]): Dose-dependent effect; Activity (Rattus norvegicus [14]): Dose-dependent effect; fold change (FC) (Rattus norvegicus [15]): 6; Activity (Rattus norvegicus [16]): Active; Activity (Rattus norvegicus [17]): Active; Activity (Rattus norvegicus [18]): Dose-dependent effect; Activity (Rattus norvegicus [19]): Dose-dependent effect
O=C(O)c1ccc2nc(N3CC[C@@H](OCc4c(-c5c(Cl)cccc5Cl)noc4C4CC4)C3)sc2c1	3060 nM	9200 nM											
CC[C@H]1[C@@H](O)[C@@H]2[C@H](CC[C@]3(C)[C@@H]([C@H](C)CCC(=O)O)CC[C@@H]23)[C@@]2(C)CC[C@@H](O)C[C@@H]12 [OBETICHOLIC ACID]													EC50 [20]: 5740 nM
O=C(O)c1ccc2nc(N3CCC(OCc4c(-c5c(F)cccc5F)noc4C4CC4)CC3)sc2c1		88 nM	169 µM (≈ 86.5 µg/mL)		0.52	0.27							
O=C(O)c1ccc2nc(N3CCCC(OCc4c(-c5ccccc5OC(F)(F)F)noc4C4CC4)CC3)sc2c1 (stereo not given)	4.2 nM	6.6 nM	126 µM (≈ 72.3 µg/mL)		0.75	0.89							
CC[C@H]1[C@@H](O)[C@H]2[C@@H]3CC[C@H]([C@H](C)CCC(=O)NCC(=O)O)C3(C)CC[C@@H]2[C@@]2(C)CC[C@@H](O)C[C@@H]12 (single isomer, unassigned)													EC50 [21]: 315 nM; Emax [22]: 101%; EC50 [20]: 637 nM
CC[C@H]1[C@@H](O)[C@H]2[C@@H]3CC[C@H]([C@H](C)CCC(=O)NCCS(=O)(=O)O)C3(C)CC[C@@H]2[C@@]2(C)CC[C@@H](O)C[C@@H]12 (single isomer, unassigned)													EC50 [21]: 205 nM; Emax [22]: 102%; EC50 [20]: 906 nM
O=C(O)c1ccc2nc(N3CCC(OCc4c(-c5ccccc5OC(F)(F)F)noc4C4CC4)CC3)sc2c1			70 µM (≈ 39.2 µg/mL)				24 mL/min/kg	1.2 L/kg	1 h	4.57 µM·h	382 nM	37%	
O=C(O)c1ccc2nc(N3C4CCC3CC(OCc3c(-c5ccccc5OC(F)(F)F)noc3C3CC3)C4)sc2c1 (stereo not given)	0.54 nM	0.69 nM	110 µM (≈ 64.4 µg/mL)	5.1	0.51	< 0.2	17 mL/min/kg	1.1 L/kg	1 h	1.92 µM·h	173 nM	11%	
O=C(O)c1cc(F)c2nc(N3C4CCC3CC(OCc3c(-c5ccccc5OC(F)F)noc3C3CC3)C4)sc2c1 (stereo not given)	0.27 nM	0.8 nM	750 µM (≈ 439 µg/mL)	4	0.4	0.61	11 mL/min/kg	0.7 L/kg	3.7 h	3.45 µM·h	2120 nM	14%	
COc1cc(C(=O)O)cc2sc(N3C4CCC3CC(OCc3c(-c5ccccc5OC(F)(F)F)noc3C3CC3)C4)nc12 (stereo not given)	0.57 nM	0.42 nM	75 µM (≈ 46.2 µg/mL)	4.5	0.5	0.64	9 mL/min/kg	0.26 L/kg	0.7 h	2.67 µM·h	1990 nM	9%	
Cc1cc(C(=O)O)cc2sc(N3C4CCC3CC(OCc3c(-c5ccccc5OC(F)(F)F)noc3C3CC3)C4)nc12 (stereo not given)	0.49 nM	0.82 nM	< 10 µM	5.5	< 0.18	< 0.21	14 mL/min/kg	0.84 L/kg	1 h	0.832 µM·h	86 nM	3%	
O=C(O)c1ccc2nc(N3CCC(OCc4c(-c5c(Cl)cccc5Cl)noc4C4CC4)CC3)sc2c1	8.3 nM	9.5 nM	61 µM (≈ 33.2 µg/mL)		0.58	0.81	50 mL/min/kg	0.55 L/kg	0.34 h	0.39 µM·h	44 nM	6%	
O=C(O)c1ccc2nc(N3CCC(OCc4c(-c5ccccc5C(F)(F)F)noc4C4CC4)CC3)sc2c1	66 nM	70 nM	131 µM (≈ 71.2 µg/mL)		0.5	0.38							
O=C(O)c1ccc2nc(N3CC(OCc4c(-c5ccccc5OC(F)(F)F)noc4C4CC4)C3)sc2c1	1580 nM	8400 nM											
